Rows were chosen to be rich in hits. Some 0.7% of all compounds tested hit in one or more screens of this group.
GAA850 FXN act: frataxin GAA850 promoter activation; HEK293 lucGAA850 FXN promoter luciferase reporter, 24 h; percent of 10 µM SAHA response; activation, % at 6 µM; 0.56% of 360,000 active; AID 540364;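 active = activation above the average of all compounds screened plus 3 SD, cutoff fixed separately per campaign, cut at about 7.5% in these data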;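 note: 0% = DMSO wells and 100% = 10 µM SAHA wells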
proCasp3 act: activators of human procaspase-3; AID 463141; recombinant procaspase-3 D3A, Ac-DEVD-pNA absorbance 405 nm; activation, % at 8.5 µM; 0.11% of 330,000 active;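 active = activation above the mean of all tested compounds plus 3 SD, cut at about 21% in these data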;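 note: 0% = DMSO alone and 100% = DMSO wells spiked with extra 5 µM PC-3 D3A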
Target sequence (P42574 whole entry D9A/D28A/D175A): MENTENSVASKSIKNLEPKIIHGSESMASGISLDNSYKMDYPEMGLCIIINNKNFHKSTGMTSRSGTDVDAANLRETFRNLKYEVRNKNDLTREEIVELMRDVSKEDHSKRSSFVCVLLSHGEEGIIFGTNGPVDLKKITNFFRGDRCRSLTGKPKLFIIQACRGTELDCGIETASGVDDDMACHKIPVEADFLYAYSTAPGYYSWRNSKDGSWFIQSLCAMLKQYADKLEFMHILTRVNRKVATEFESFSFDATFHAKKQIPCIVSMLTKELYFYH
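Test system: Procaspase-3 D3A mutant; medium: Zinc-free HEPES/NaCl buffer with 0.01% Triton X-100 at pH 7.4; reagent: DEVD-pNA substrate; doses: one concentration, 8.5 µM nominal, 0.8% DMSO; times: 1 h preincubation plus 2 h reaction at 25 °C; signal: Epi-absorbance at 405 nm of released p-nitroaniline, 0 and 120 min; replicates: singlicate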
proCasp7 act: activates human procaspase-7, counter-screen for procaspase-3 activators | P55210 | recombinant procaspase-7, Ac-DEVD-pNA absorbance 405 nm; D23A/D198A/D206A triple mutant, cannot self-cleave; scale: DMSO 0, 5 µM enzyme 100 | activation, % at 8.5 µM | 0.093% of 330,000 active;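 active = percent activation above the screen-wide mean plus 3 SD, cut at about 25% in these data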
Target sequence (P55210 whole entry D23A/D198A/D206A): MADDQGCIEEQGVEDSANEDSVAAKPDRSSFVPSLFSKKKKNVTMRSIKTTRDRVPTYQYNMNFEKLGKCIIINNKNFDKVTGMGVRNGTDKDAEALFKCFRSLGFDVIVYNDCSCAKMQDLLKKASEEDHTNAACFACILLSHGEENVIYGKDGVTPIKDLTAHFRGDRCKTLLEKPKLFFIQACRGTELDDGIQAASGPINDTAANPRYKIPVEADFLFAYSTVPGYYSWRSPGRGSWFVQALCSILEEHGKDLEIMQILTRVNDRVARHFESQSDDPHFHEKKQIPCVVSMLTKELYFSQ
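Assay system: Uncleavable procaspase-7 mutant enzyme; Input: 2 µM procaspase-7 mutant as dispensed; Also added: DEVD-pNA substrate; Medium: Zinc-free HEPES pH 7.4 with 300 mM NaCl, 0.01% Triton X-100; Timing: 1 h compound preincubation, 2 h substrate cleavage, 25 °C; Measured by: Epi-absorbance of released pNA at 405 nm, two timepoints.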
proCasp7 act trip: counter-screen for procaspase-3 activators: activators of human procaspase-7. recombinant procaspase-7, Ac-DEVD-pNA absorbance; asp23/198/206-to-Ala mutant, cannot self-cleave. shares compounds with proCasp3 act. 210 tested, under 10 active. activation, % at 8.5 µM;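 active = mean activation above a set limit taken from an earlier procaspase-7 screen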;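 note: 0% = DMSO wells and 100% = DMSO plus 5 µM procaspase-7 enzyme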
procasp3 conf: procaspase-3 (human) activation, confirmed; shares compounds with proCasp3 act; 10% of 210 active; recombinant PC-3 D3A, Ac-DEVD-pNA absorbance 405 nm; 100% is higher-enzyme control; activation, % at 8.5 µM;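 active = mean activation above a set limit carried over from the earlier primary screen, cut at about 22% in these data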
* = called active by the depositor; . = no result shown.

SMILES	GAA850 FXN act	proCasp3 act	proCasp7 act	proCasp7 act trip	procasp3 conf
O=C1OCCN1C(=O)[C@H]1[C@H](c2ccc(F)cc2)C(c2cccc(Cl)c2)=NN1c1ccccc1	1	7	2	.	.
O=C(CCCNS(=O)(=O)c1cccc2nsnc12)N1CCCCC1	-1	2	13	.	.
CCOc1ccccc1CNC(=O)c1ccc2nc(N3CCOCC3)sc2c1	1	1	4	.	.
Cc1nc2c(sc3nc(N4CCOCC4)c4c(c32)CC(C)(C)OC4)c(-c2ccc(Cl)cc2)c1C(=O)O	0	26*	-9	-8	-5
O=C(CSc1ncnc2c1oc1ccccc12)c1cccs1	3	11	-3	.	.
CC(C)CCN(CC(=O)NCc1ccc(F)cc1)S(=O)(=O)c1ccccc1F	0	6	-7	.	.
S=c1sc2c(N3CCN(Cc4ccccc4)CC3)ncnc2n1-c1ccccc1	-2	-5	11	.	.
COCCn1c(SCCOc2ccccc2)nc2ccccc2c1=O	2	-1	3	.	.
COc1cccc(NC(=O)COc2nc3ccccc3nc2C)c1	-3	-1	7	.	.
Nc1nc(CSc2n[nH]c(-c3ccccc3)n2)nc(Nc2ccccc2)n1	2	6	2	.	.
CS(=O)(=O)N(CC(=O)Nc1c(F)cccc1F)c1ccc(C23CC4CC(CC(C4)C2)C3)cc1	5	8	5	.	.
Cn1c(=NC(=O)CS(=O)(=O)c2ccc(F)cc2)sc2ccccc21	1	22*	7	1	3
O=C(O)C(=O)/C(=C\c1cccc(Cl)c1)c1ccc2ccccc2n1	6	-12	3	.	.
COc1ccc(NC(=O)C2CCC(=O)N2C(=O)OCc2ccccc2)cc1 (stereo unspecified)	0	6	4	.	.
Cc1cccc(C2=NN(c3ccccc3)[C@H](CO)[C@H]2c2ccc(F)cc2)c1	2	25*	12	-21	-14
Cc1nn(C)c2c1NC(=O)CS2	1	.	.	.	.
Cc1ccc(Nc2nc(CSc3nnc(-c4ccccc4C)n3C)cs2)cc1	2	0	-9	.	.
Cc1cc2c(cc1S(=O)(=O)CCC(=O)NCCc1ccccc1)OCC(=O)N2	-3	3	2	.	.
CC(C)(CO)NCC#Cc1ccccc1	1	3	5	.	.
CCN1C(=O)c2cccc3c(S(=O)(=O)N(C(C)=O)c4ccc(OC(C)=O)cc4)ccc1c23	2	24*	0	-22	-12
O=C(COC(=O)C1CCN(c2ccc(C(F)(F)F)cn2)CC1)Nc1ccc(F)cc1[N+](=O)[O-]	0	8	13	.	.
O=c1cc(-c2ccc(O)c(O)c2)oc2cc(O)cc(O)c12	11*	-3	-13	.	.
CCN1CCN(c2ncnc3c2sc(=S)n3-c2ccccc2)CC1	-1	23*	6	2	4
CC(=O)Nc1ccc(NC(=O)c2nc(S(=O)(=O)Cc3ccccc3)ncc2Cl)cc1	6	-4	-8	.	.
C(COC1CC2CC1C1C2CC2OC21)OC1CC2CC1C1C2CC2OC21 (stereo unspecified)	0	.	.	.	.
SMILES	GAA850 FXN act	proCasp3 act	proCasp7 act	proCasp7 act trip	procasp3 conf
Cn1nc([N+](=O)[O-])nc1S(C)(=O)=O	18*	.	.	.	.
CS(=O)(=O)N(CC(=O)Nc1ccc(CC#N)cc1)c1ccc(C23CC4CC(CC(C4)C2)C3)cc1	11*	-4	-1	.	.
Cc1cc(C)c(C#N)c(SCc2nnc(-c3ccccc3)o2)n1	-15	125*	23	-15	-18
C=CCNC(=S)N1CCC(Cc2ccccc2)CC1	-1	.	.	.	.
O=C(Nc1ccc2oc(-c3ccccc3Cl)nc2c1)c1ncn[nH]1	4	-6	-1	.	.
CSCCC(NC(=O)COc1ccccc1)C(=O)NCc1cccs1 (stereo unspecified)	1	5	9	.	.
COc1ccc(C(=O)N2CCCC(c3cc(C(=O)NCc4ccc(F)cc4)no3)C2)cc1 (stereo unspecified)	1	.	.	.	.
CC(C)(C)C(=O)NC1(C(F)(F)F)NC(=O)N(c2ccc(F)cc2)C1=O (stereo unspecified)	0	3	5	.	.
CCOc1ccc(NC(=O)CN(C)C(=O)c2ccc(C3SCCS3)cc2)cc1OCC	-1	21*	6	-1	2
COC(=O)CSc1ncnc2scc(-c3ccccc3)c12	5	6	-21	.	.
Cc1cccc(C)c1OCc1cc(C(=O)N2CC3C[C@@H]4CC2C[C@H](C3)C4)no1	4	6	1	.	.
Cc1cccnc1NC(=O)CCNC(=O)c1ccc(Cl)cc1	1	-8	-5	.	.
COc1ccc(C2CC(c3cccc(F)c3)=NN2c2ccc(S(N)(=O)=O)cc2)cc1 (stereo unspecified)	0	37*	20	-22	-12
Cc1ccnc(Nc2nc(-c3ccc(O)cc3)cs2)c1	3	12	5	.	.
CCc1ccc(C(=O)C(C)OC(=O)c2cccc(S(=O)(=O)N3CCOCC3)c2)cc1 (stereo unspecified)	1	-6	-3	.	.
CCOC(=O)c1cc(-c2ccc(/C=N\n3cnnc3)o2)ccc1Cl	1	29*	25	1	2
O=c1[nH]c(N/N=C/c2cc3c(cc2[N+](=O)[O-])OCO3)nc2ccccc12	2	-6	3	.	.
C/C(=N\NC(=O)CNC(=O)C1COc2ccccc2O1)c1ccco1 (stereo unspecified)	-2	7	5	.	.
COc1cc(OC)c(N(C)S(=O)(=O)c2cccc(C(=O)OCC(=O)c3c[nH]c4ccccc34)c2)cc1Cl	-7	0	3	.	.
COc1ccc(SC[C@H](C)CN2CC[C@H](C(C)(C)C)CCC2=O)cc1	0	-2	-4	.	.
c1ccc2sc(NCC3CCCO3)nc2c1 (stereo unspecified)	5	-4	-7	.	.
C=CCn1c(O)c(N=NC(=S)Nc2ccc(OC)cc2)c2ccccc21	-2	10	-3	.	.
C=CCN(c1ccccc1OC)S(=O)(=O)c1cccc(C(=O)OCC(=O)c2c[nH]c3ccccc23)c1	-4	22*	-14	3	3
COc1ccccc1Nc1nc2c(C)cccc2cc1C#N	0	40*	18	80*	94*
C=CCSC1=N/C(=C\c2sccc2C)C(=O)S1	1	59*	4	-18	-9
COc1ccc(NC(=O)CSc2nc3ccccc3nc2N2CCCC2)cc1Cl	2	30*	-1	-3	-3

Screening results (PubChem)
